Assay results taken from ChEMBL document CHEMBL2203165, “Glycolysis inhibitor screening identifies the bis-geranylacylphloroglucinol protonophore moronone from Moronobea coccinea” (2012).
Active and inactive are the calls of the source. The rule behind the calls is not given here.

Experiments:
MDA-MB-231 [1] = assay: Effect on lactate production in human MDA-MB-231 cells at 0.1 uM measured per ug of cellular protein after 24 hrs by enzyme based assay (reference value: 23.6 +/- 2 nmol/ug of cellular protein); assay type: functional
MDA-MB-231 [2] = assay: Inhibition of cell viability of human MDA-MB-231 cells at 0.1 uM after 48 hrs by sulforhodamine B method; assay type: functional; settings: MDA-MB-231, 48 h
How it was run: (§1)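 MDA-MB-231 cells are plated at 3×10^4 per well in RPMI 1640 with 10% FBS. After 24 h, compound diluted in serum-free medium is added, with DMSO below 0.5%. Cells are incubated 48 h at 37 °C and viability is read by sulforhodamine B as % inhibition of untreated control. Concentration-response runs are in half-log steps.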

MDA-MB-231 [3] = assay: Effect on lactate production in human MDA-MB-231 cells at 0.1 uM measured per ug of cellular protein after 48 hrs by enzyme based assay (reference value: 40.5 +/- 6 nmol/ug of cellular protein); assay type: functional
MDA-MB-231 [4] = assay: Increase in cellular glucose consumption in human MDA-MB-231 cells at 0.1 uM measured per ug of cellular protein after 48 hrs by enzyme based assay (reference value: 43 +/- 8.4 nmol/ug of cellular protein); assay type: functional
MDA-MB-231 [5] = assay: Increase in cellular glucose consumption in human MDA-MB-231 cells at 0.1 uM measured per ug of cellular protein after 24 hrs by enzyme based assay (reference value: 17.2 +/- 2 nmol/ug of cellular protein); assay type: functional
MDA-MB-231 [6] = assay: Inhibition of cell viability of human MDA-MB-231 cells at 30 mM after 48 hrs by sulforhodamine B method; assay type: functional, cell-based; how it was run: as §1
MDA-MB-231 [7] = assay: Increase in cellular glucose consumption in human MDA-MB-231 cells at […] measured per ug of cellular protein after 24 hrs by enzyme based assay (reference value: 17.2 +/- 2 nmol/ug of cellular protein); assay type: functional
MDA-MB-231 [8] = assay: Inhibition of cell viability of human MDA-MB-231 cells at 3 mM after 48 hrs by sulforhodamine B method; assay type: functional; settings: MDA-MB-231, 48 h; how it was run: as §1
MDA-MB-231 [9] = assay: Increase in cellular glucose consumption in human MDA-MB-231 cells at […] measured per ug of cellular protein after 48 hrs by enzyme based assay (reference value: 43 +/- 8.4 nmol/ug of cellular protein); assay type: functional
MDA-MB-231 [10] = assay: Inhibition of cell viability of human MDA-MB-231 cells at 10 mM after 48 hrs by sulforhodamine B method; assay type: functional, cell-based; how it was run: as §1
MDA-MB-231 [11] = assay: Effect on lactate production in human MDA-MB-231 cells at […] measured per ug of cellular protein after 24 hrs by enzyme based assay (reference value: 23.6 +/- 2 nmol/ug of cellular protein); assay type: functional
MDA-MB-231 [12] = assay: Inhibition of cell viability of human MDA-MB-231 cells at 3 mM after 48 hrs by sulforhodamine B method in presence of 1 uM mitochondrial ETC complex III inhibitor antimycin A; assay type: functional, cell-based
MDA-MB-231 [13] = assay: Inhibition of cell viability of human MDA-MB-231 cells at 1 mM after 48 hrs by sulforhodamine B method; assay type: functional; settings: MDA-MB-231, 48 h; how it was run: as §1
MDA-MB-231 [14] = assay: Effect on lactate production in human MDA-MB-231 cells at […] measured per ug of cellular protein after 48 hrs by enzyme based assay (reference value: 40.5 +/- 6 nmol/ug of cellular protein); assay type: functional
MDA-MB-231 [15] = assay: Inhibition of cell viability of human MDA-MB-231 cells at 3 mM after 48 hrs by sulforhodamine B method in presence of 1 uM F1F0-ATPase inhibitor oligomycin; assay type: functional, cell-based
MDA-MB-231 [16] = assay: Effect on lactate production in human MDA-MB-231 cells at 1 uM measured per ug of cellular protein after 48 hrs by enzyme based assay (reference value: 40.5 +/- 6 nmol/ug of cellular protein); assay type: functional
MDA-MB-231 [17] = assay: Effect on lactate production in human MDA-MB-231 cells at 10 uM measured per ug of cellular protein after 24 hrs by enzyme based assay (reference value: 23.6 +/- 2 nmol/ug of cellular protein); assay type: functional
MDA-MB-231 [18] = assay: Effect on lactate production in human MDA-MB-231 cells at 10 uM measured per ug of cellular protein after 48 hrs by enzyme based assay (reference value: 40.5 +/- 6 nmol/ug of cellular protein); assay type: functional
MDA-MB-231 [19] = assay: Increase in cellular glucose consumption in human MDA-MB-231 cells at 1 uM measured per ug of cellular protein after 24 hrs by enzyme based assay (reference value: 17.2 +/- 2 nmol/ug of cellular protein); assay type: functional
MDA-MB-231 [20] = assay: Cytotoxicity against human MDA-MB-231 cells assessed as inhibition of cell proliferation/viability at 30 uM in presence of 0.1 uM rotenone mitochondrial electron transport inhibitor; assay type: functional
How it was run: (§2)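 MDA-MB-231 cells in RPMI 1640 with 10% FBS, plated 3×10^4/well; after 24 h, compound diluted in serum-free medium added with or without rotenone (0.1 μM final), DMSO <0.5%. 48 h at 37 °C; viability by sulforhodamine B; % inhibition of untreated control; two independent experiments each in triplicate (n = 6).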

T47D [21] = assay: Increase in cellular respiration in human T47D cells assessed as increase in oxygen consumption at 0.1 to 1 uM after 48 hrs; assay type: functional, cell-based
How it was run: (§3)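 Oxygen consumption of intact MDA-MB-231 or T47D cells measured with a Clark-type electrode, no FBS present; compound tested at 0.1, 0.3, 1 and 3 μM; rate normalized to untreated control. Average + standard deviation from three independent experiments (n = 3).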

MDA-MB-231 [22] = assay: Effect on lactate production in human MDA-MB-231 cells at 3 uM measured per ug of cellular protein after 24 hrs by enzyme based assay (reference value: 23.6 +/- 2 nmol/ug of cellular protein); assay type: functional
MDA-MB-231 [23] = assay: Increase in cellular respiration in human MDA-MB-231 cells assessed as increase in oxygen consumption at 0.1 to 1 uM after 48 hrs; assay type: functional, cell-based; how it was run: as §3
MDA-MB-231 [24] = assay: Increase in cellular glucose consumption in human MDA-MB-231 cells at 3 uM measured per ug of cellular protein after 24 hrs by enzyme based assay (reference value: 17.2 +/- 2 nmol/ug of cellular protein); assay type: functional
MDA-MB-231 [25] = assay: Effect on lactate production in human MDA-MB-231 cells at 3 uM measured per ug of cellular protein after 48 hrs by enzyme based assay (reference value: 40.5 +/- 6 nmol/ug of cellular protein); assay type: functional
MDA-MB-231 [26] = assay: Cytotoxicity against human MDA-MB-231 cells assessed as inhibition of cell proliferation/viability at 0.1 to 10 uM in presence of 0.1 uM rotenone mitochondrial electron transport inhibitor; assay type: functional, cell-based; how it was run: as §2
MDA-MB-231 [27] = assay: Decrease in mitochondrial membrane potential in human MDA-MB-231 cells assessed as decline in respiration rate at 1 uM after 48 hrs; assay type: functional, cell-based; how it was run: as §3
T47D [28] = assay: Decrease in mitochondrial membrane potential in human T47D cells assessed as decline in respiration rate at 3 uM after 48 hrs; assay type: functional, cell-based; how it was run: as §3
MDA-MB-231 [29] = assay: Decrease in mitochondrial membrane potential in human MDA-MB-231 cells assessed as decline in respiration rate at 3 uM after 48 hrs; assay type: functional, cell-based; how it was run: as §3
T47D [30] = assay: Decrease in mitochondrial membrane potential in human T47D cells assessed as decline in respiration rate at 1 uM after 48 hrs; assay type: functional, cell-based; how it was run: as §3
MDA-MB-231 [31] = assay: Increase in cellular glucose consumption in human MDA-MB-231 cells at 1 uM measured per ug of cellular protein after 48 hrs by enzyme based assay (reference value: 43 +/- 8.4 nmol/ug of cellular protein); assay type: functional
MDA-MB-231 [32] = assay: Effect on lactate production in human MDA-MB-231 cells at 1 uM measured per ug of cellular protein after 24 hrs by enzyme based assay (reference value: 23.6 +/- 2 nmol/ug of cellular protein); assay type: functional
MDA-MB-231 [33] = assay: Stimulation of oligomycin-induced state 4 respiration in human MDA-MB-231 cells at 1 uM; assay type: functional, cell-based
How it was run: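 Oligomycin (1 μM) added to MDA-MB-231 cells in a Clark-type electrode chamber to initiate state 4 respiration. Compound (1 μM) then added and oxygen consumption followed. Rate normalized to untreated control.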

MDA-MB-231 [34] = assay: Increase in cellular glucose consumption in human MDA-MB-231 cells at 10 uM measured per ug of cellular protein after 48 hrs by enzyme based assay (reference value: 43 +/- 8.4 nmol/ug of cellular protein); assay type: functional
MDA-MB-231 [35] = assay: Increase in cellular glucose consumption in human MDA-MB-231 cells at 10 uM measured per ug of cellular protein after 24 hrs by enzyme based assay (reference value: 17.2 +/- 2 nmol/ug of cellular protein); assay type: functional
MDA-MB-231 [36] = assay: Increase in cellular glucose consumption in human MDA-MB-231 cells at 3 uM measured per ug of cellular protein after 48 hrs by enzyme based assay (reference value: 43 +/- 8.4 nmol/ug of cellular protein); assay type: functional

Work on `C=C(C)[C@H]1Cc2c(ccc3c2O[C@@H]2COc4cc(OC)c(OC)cc4[C@@H]2C3=O)O1` [ROTENONE] yielded an Activity (MDA-MB-231 [1]) of 75.7 nmol, an inhibition at 0.1 µM (MDA-MB-231 [2]) of 7% and an Activity (MDA-MB-231 [3]) of 190.4 nmol. It also gave an Activity (MDA-MB-231 [4]) of 177.6 nmol and an Activity (MDA-MB-231 [5]) of 37.5 nmol.

For `OC[C@H]1O[C@@H](O)C[C@@H](O)[C@@H]1O`, the inhibition (MDA-MB-231 [6]) was “Active”, the Activity (MDA-MB-231 [7]) was 22.5 nmol and the inhibition at 3000 µM (MDA-MB-231 [8]) was 8%. The Activity (MDA-MB-231 [9]) was 50.2 nmol, the inhibition (MDA-MB-231 [10]) was “Active” and the Activity (MDA-MB-231 [11]) was 26.3 nmol. The inhibition (MDA-MB-231 [12]) was “Active”, the inhibition at 1000 µM (MDA-MB-231 [13]) was 4% and the Activity (MDA-MB-231 [14]) was 52.8 nmol. For the same molecule, the inhibition (MDA-MB-231 [15]) was “Active”.

For `CC(C)=CCC/C(C)=C/CC1(C/C=C(\C)CCC=C(C)C)C(O)=CC(=O)C(C(=O)c2ccccc2)=C1O` (stereo unspecified) [MORONONE], the Activity (MDA-MB-231 [16]) was 49.3 nmol, the Activity (MDA-MB-231 [17]) was 59.5 nmol and the Activity (MDA-MB-231 [18]) was 168.5 nmol. The Activity (MDA-MB-231 [19]) was 26.7 nmol, the “inhibition (INH)” value (MDA-MB-231 [20]) was 68% and the Activity (T47D [21]) was “Active”. The Activity (MDA-MB-231 [22]) was 25.4 nmol, the Activity (MDA-MB-231 [23]) was “Active” and the Activity (MDA-MB-231 [24]) was 25.9 nmol. For the same molecule, the Activity (MDA-MB-231 [25]) was 67.3 nmol, the Activity (MDA-MB-231 [26]) was “Active” and the Activity (MDA-MB-231 [27]) was “Active”. The Activity (T47D [28]) was “Active”, the Activity (MDA-MB-231 [29]) was “Active” and the Activity (T47D [30]) was “Active”. For the same molecule, the Activity (MDA-MB-231 [31]) was 44.7 nmol, the Activity (MDA-MB-231 [32]) was 21.9 nmol and the Activity (MDA-MB-231 [33]) was “Active”. For the same molecule, the Activity (MDA-MB-231 [34]) was 168.4 nmol, the Activity (MDA-MB-231 [35]) was 45.8 nmol and the Activity (MDA-MB-231 [36]) was 73.4 nmol.
